{"source": "paper PMC4062594", "about": "(Nature chemical biology, 2014)", "key": {"[1]": {"target": "T1, PTP1B in tumor lysates from NDL2 mice (Mus musculus, UniProt P35821)", "T1 sequence (P35821 1-432)": "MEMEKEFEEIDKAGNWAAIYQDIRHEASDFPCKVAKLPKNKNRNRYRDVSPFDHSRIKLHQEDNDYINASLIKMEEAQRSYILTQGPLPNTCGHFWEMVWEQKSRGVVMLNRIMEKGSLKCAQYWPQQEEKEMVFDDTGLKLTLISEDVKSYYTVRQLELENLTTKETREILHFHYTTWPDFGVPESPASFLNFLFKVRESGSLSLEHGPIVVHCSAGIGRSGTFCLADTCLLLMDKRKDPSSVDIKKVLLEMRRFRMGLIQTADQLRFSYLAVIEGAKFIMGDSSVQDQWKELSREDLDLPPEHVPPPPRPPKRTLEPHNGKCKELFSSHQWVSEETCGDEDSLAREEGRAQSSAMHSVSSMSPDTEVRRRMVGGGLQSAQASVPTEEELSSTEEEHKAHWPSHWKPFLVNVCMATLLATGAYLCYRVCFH", "test": "Binding assay with bead-immobilized compound in tumor lysates", "details": "confirmed by immunoblotting", "outline": "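Test compound was coupled through its primary amine to NHS-activated magnetic beads (1 mM, 100 mM triethylamine, 8 h, 4°C), and free NHS groups were blocked with 0.8 M aminoethanol. Beads were incubated with 0–1 mg NDL2 tumour lysate protein and washed. Bound protein was eluted by heat in SDS sample buffer, run on 10% SDS-PAGE and identified by immunoblotting. Beads carrying a related amine compound served as negative control.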"}, "PTP1B": {"target": "T2, PTP1B (Homo sapiens, UniProt P18031)", "T2 sequence (P18031 1-435)": "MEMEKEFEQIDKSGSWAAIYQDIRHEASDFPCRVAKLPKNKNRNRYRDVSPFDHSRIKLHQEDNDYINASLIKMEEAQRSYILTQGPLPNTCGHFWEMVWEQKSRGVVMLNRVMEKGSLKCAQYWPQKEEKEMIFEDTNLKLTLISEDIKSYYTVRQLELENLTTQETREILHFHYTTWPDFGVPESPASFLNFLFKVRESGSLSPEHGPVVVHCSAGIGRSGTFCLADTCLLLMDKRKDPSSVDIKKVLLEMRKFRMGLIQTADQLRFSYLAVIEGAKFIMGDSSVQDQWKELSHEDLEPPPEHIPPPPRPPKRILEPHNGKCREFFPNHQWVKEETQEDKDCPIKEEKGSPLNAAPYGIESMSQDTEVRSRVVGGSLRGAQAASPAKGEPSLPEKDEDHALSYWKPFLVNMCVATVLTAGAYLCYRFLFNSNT", "test": "PTP assay with DiFMUP, MSI-1459 versus MSI-1436", "type": "biochemical", "details": "DiFMUP 10 uM, compound 0-10 μM"}}, "note": "Entries after “also recorded” stand apart in the source; their conditions may differ.", "data": [{"substance": "3β-spermine, 5α, cholenic acid methyl ester [MSI-1459]", "values": [{"measurement": "retention of 50 kDa band (PTP1B) by compound beads", "setting": "[1]", "value": "not bound"}, {"measurement": "inhibition of PTP1B", "setting": "PTP1B", "value": "does not inhibit PTP1B; also recorded: poor inhibitory potency"}]}]}
